# Experimental data gathered from unrelated publications.
# Read-out: cell growth or viability
Compound,cell line,method,time,quantity,value
CN1CCN(CC2CCN(c3nccc4[nH]c(-c5cc(F)cc(F)c5)nc34)CC2)CC1,CHO,,,CC50,24 µM
CC(Oc1ccc(Cl)cc1Cl)C(=O)NC(c1ccc(F)cc1)C1CCC1 (centres unmarked),CHO,LDH,,CC50,> 100 µM
COc1ccc(S(=O)(=O)ON=C2C=C(C)C(=O)C(C)=C2)cc1,SH-SY5Y,,,CC50,0.19 µM
O=C(Cn1cnc2ccccc21)NN=Cc1ccc(O)cc1O,SH-SY5Y,MTT,24 h,IC50,89.2 µM
CC(Oc1ccc(F)cc1Cl)C(=O)NCc1ccc2c(c1)OCO2 (centres unmarked),CHO,LDH,,CC50,> 100 µM
O=[N+]([O-])c1ccc(-c2nc3cccc(O)c3[nH]2)o1,CHO,resazurin,72 h,CC50,97 µM
CN1CCN(c2nccc3nc(-c4ccc(F)c(F)c4)[nH]c23)CC1,CHO,,,CC50,> 50 µM
C#CCN[C@@H]1CCc2ccccc21,SH-SY5Y,MTT,24 h,IC50,> 500 µM
